# Measurements from ChEMBL document CHEMBL1122650, “Synthesis and central nervous system properties of 2-[(alkoxycarbonyl)amino]-4(5)-phenyl-2-imidazolines” (J Med Chem, 1984).
# Activity calls are given as the source filed them. No cut-off for these calls is given here.
# Test system: not listed separately
# Assay: HPLC capacity factor (k')
# Type: ADME
# Conditions: not given
row,Compound,Log k'
1,COC(=O)NC1=NC(c2ccccc2[S+](C)[O-])CN1C (stereo unspecified),-0.87
2,COC(=O)NC1=NC(c2cccc(Cl)c2)CN1 (stereo unspecified),0.4
3,CCOC(=O)NC1=NC(c2cccc(Br)c2)CN1 (stereo unspecified),0.77
4,COC(=O)NC1=NC(c2ccc([S+](C)[O-])cc2)CN1C (stereo unspecified),-1.03
5,COC(=O)NC1=NC(c2ccc(C)cc2)CN1 (stereo unspecified),0.3
6,COC(=O)NC1=NCC(c2cccc(Cl)c2)N1C (stereo unspecified),0.86
7,CCOC(=O)NC1=NC(c2ccc(C(C)C)cc2)CN1 (stereo unspecified),1.3
8,CCCCCCc1ccc(C2CN=C(NC(=O)OC)N2)cc1 (stereo unspecified),2.28

# Test system: Mus musculus
# Assay: Evaluated in vivo for reserpine hypothermia after oral administration in mouse. Minimum active dose was reported; 10-30% reduction
# Type: functional, organism-based
# Conditions: not given
# Procedure, shortened: (§1)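 Male HLa (ICR) BR mice, 18-24 g, in groups of eight; reserpine 5 mg/kg ip given 2 h before oral test compound as aqueous solution. Rectal temperature taken hourly; 1-4-h hypothermia assessed by analysis of variance.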
row,Compound,ED50
1,CCOC(=O)NC1=NC(c2ccc(C(C)C)cc2)CN1 (stereo unspecified),10-30% reduction

# Test system: Mus musculus
# Assay: Compound was evaluated in vivo for reserpine hypothermia after oral administration in mouse. Minimum active dose was reported; Inactive
# Type: functional, organism-based
# Conditions: not given
# Procedure, shortened: as §1
row,Compound,ED50
1,COC(=O)NC1=NC(c2ccccc2[S+](C)[O-])CN1C (stereo unspecified),inactive
2,COC(=O)NC1=NC(c2ccc([S+](C)[O-])cc2)CN1C (stereo unspecified),inactive

# Organism: Mus musculus
# Assay: Evaluated for antagonism of reserpine induced hypothermia;I= Inactive
# Type: functional, organism-based
# Conditions: not given
# Procedure, shortened: as §1
row,Compound,HYPO
1,COC(=O)NC1=NC(c2ccc([S+](C)[O-])cc2)CN1C (stereo unspecified),inactive
2,CCOC(=O)NC1=NC(c2ccc(C(C)C)cc2)CN1 (stereo unspecified),inactive
3,CCCCCCc1ccc(C2CN=C(NC(=O)OC)N2)cc1 (stereo unspecified),inactive

# Organism: Mus musculus
# Assay: Mouse behavior activity was determined; Dwk=Depressant Weak
# Type: functional, organism-based
# Conditions: not given
# Procedure, shortened: (§2)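 Male Simonsen (ICR) fBR mice, 18-24 g, groups of three, given 3, 10, 30, 100, 300 or 1000 mg/kg ip as aqueous solution and observed for behavioral profile; deaths followed up to 7 days.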
row,Compound,Mouse behavior activity
1,COC(=O)NC1=NC(c2ccc([S+](C)[O-])cc2)CN1C (stereo unspecified),Depressant Weak
2,CCOC(=O)NC1=NC(c2ccc(C(C)C)cc2)CN1 (stereo unspecified),Depressant - weak
3,CCCCCCc1ccc(C2CN=C(NC(=O)OC)N2)cc1 (stereo unspecified),Depressant - weak

# Organism: Mus musculus
# Assay: Mouse behavior activity was determined; Dwk= Depressant Weak
# Type: functional, organism-based
# Conditions: not given
# Procedure, shortened: as §2
row,Compound,Mouse behavior activity
1,COC(=O)NC1=NCC(c2cccc(Cl)c2)N1C (stereo unspecified),Depressant - weak

# Organism: Mus musculus
# Assay: Mouse behavior activity was determined; Dwk= Depressant Weak.
# Type: functional, organism-based
# Conditions: not given
# Procedure, shortened: as §2
row,Compound,Mouse behavior activity
1,COC(=O)NC1=NC(c2cccc(Cl)c2)CN1 (stereo unspecified),Depressant - weak
2,COC(=O)NC1=NC(c2ccc(C)cc2)CN1 (stereo unspecified),Depressant - weak

# Organism: Mus musculus
# Assay: Compound was evaluated for maximal electroshock antagonism (MES) against mice;I= Inactive
# Type: functional, organism-based
# Conditions: not given
# Procedure, shortened: (§3)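 Male HLa (ICR) BR mice, groups of eight to ten, dosed ip (aqueous solution) 15 min before transcorneal electroshock (50 mA, 0.2 s). End point: abolition of tonic hind-limb extension; quantal ED50 by Litchfield-Wilcoxon.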
row,Compound,ED50
1,CCOC(=O)NC1=NC(c2cccc(Br)c2)CN1 (stereo unspecified),inactive

# Organism: Mus musculus
# Assay: Compound was evaluated for maximal electroshock antagonism (MES) against mice
# Type: functional
# Conditions: not given
# Procedure, shortened: as §3
row,Compound,ED50 [mg/kg]
1,COC(=O)NC1=NC(c2cccc(Cl)c2)CN1 (stereo unspecified),48
2,COC(=O)NC1=NCC(c2cccc(Cl)c2)N1C (stereo unspecified),31

# Organism: Mus musculus
# Assay: Compound was evaluated for maximal electroshock antagonism (MES) against mice; Inactive
# Type: functional, organism-based
# Conditions: not given
# Procedure, shortened: as §3
row,Compound,ED50
1,COC(=O)NC1=NC(c2ccc([S+](C)[O-])cc2)CN1C (stereo unspecified),inactive
2,CCOC(=O)NC1=NC(c2ccc(C(C)C)cc2)CN1 (stereo unspecified),inactive

# Organism: Mus musculus
# Assay: Compound was evaluated for maximal electroshock antagonism (MES) against mice; Inactive.
# Type: functional, organism-based
# Conditions: not given
# Procedure, shortened: as §3
row,Compound,ED50
1,COC(=O)NC1=NC(c2ccc(C)cc2)CN1 (stereo unspecified),inactive
2,CCCCCCc1ccc(C2CN=C(NC(=O)OC)N2)cc1 (stereo unspecified),inactive

# Organism: Mus musculus
# Assay: Evaluated for antagonism of reserpine induced hypothermia
# Type: functional
# Conditions: not given
# Procedure, shortened: as §1
row,Compound,HYPO [mg/kg]
1,CCOC(=O)NC1=NC(c2cccc(Br)c2)CN1 (stereo unspecified),<0.5
2,COC(=O)NC1=NC(c2ccc(C)cc2)CN1 (stereo unspecified),>20
3,COC(=O)NC1=NCC(c2cccc(Cl)c2)N1C (stereo unspecified),<0.5

# Test system: not listed separately
# Assay: Lethal dose in mouse, in groups of ten
# Type: toxicity, organism-based
# Conditions: in vivo
row,Compound,LD50 [mg/kg]
1,COC(=O)NC1=NC(c2cccc(Cl)c2)CN1 (stereo unspecified),300
2,COC(=O)NC1=NC(c2ccc([S+](C)[O-])cc2)CN1C (stereo unspecified),> 1000
3,COC(=O)NC1=NC(c2ccc(C)cc2)CN1 (stereo unspecified),> 1000
4,COC(=O)NC1=NCC(c2cccc(Cl)c2)N1C (stereo unspecified),200
5,CCOC(=O)NC1=NC(c2ccc(C(C)C)cc2)CN1 (stereo unspecified),200
6,CCCCCCc1ccc(C2CN=C(NC(=O)OC)N2)cc1 (stereo unspecified),200
